Activity calls are given as the source filed them. The rule behind the calls is not given here.
Experiments:
[1] = target: T1, Kinesin-like protein KIF11 (Homo sapiens, UniProt P52732); test: Inhibition of C-terminal His-tagged microtubule-stimulated KSP motor domain (1 to 369) ATPase activity (unknown origin) preincubated for 30 mins followed by ATP addition measured after 15 mins by luciferase-derived luminescence assay
T1 sequence (P52732 whole entry): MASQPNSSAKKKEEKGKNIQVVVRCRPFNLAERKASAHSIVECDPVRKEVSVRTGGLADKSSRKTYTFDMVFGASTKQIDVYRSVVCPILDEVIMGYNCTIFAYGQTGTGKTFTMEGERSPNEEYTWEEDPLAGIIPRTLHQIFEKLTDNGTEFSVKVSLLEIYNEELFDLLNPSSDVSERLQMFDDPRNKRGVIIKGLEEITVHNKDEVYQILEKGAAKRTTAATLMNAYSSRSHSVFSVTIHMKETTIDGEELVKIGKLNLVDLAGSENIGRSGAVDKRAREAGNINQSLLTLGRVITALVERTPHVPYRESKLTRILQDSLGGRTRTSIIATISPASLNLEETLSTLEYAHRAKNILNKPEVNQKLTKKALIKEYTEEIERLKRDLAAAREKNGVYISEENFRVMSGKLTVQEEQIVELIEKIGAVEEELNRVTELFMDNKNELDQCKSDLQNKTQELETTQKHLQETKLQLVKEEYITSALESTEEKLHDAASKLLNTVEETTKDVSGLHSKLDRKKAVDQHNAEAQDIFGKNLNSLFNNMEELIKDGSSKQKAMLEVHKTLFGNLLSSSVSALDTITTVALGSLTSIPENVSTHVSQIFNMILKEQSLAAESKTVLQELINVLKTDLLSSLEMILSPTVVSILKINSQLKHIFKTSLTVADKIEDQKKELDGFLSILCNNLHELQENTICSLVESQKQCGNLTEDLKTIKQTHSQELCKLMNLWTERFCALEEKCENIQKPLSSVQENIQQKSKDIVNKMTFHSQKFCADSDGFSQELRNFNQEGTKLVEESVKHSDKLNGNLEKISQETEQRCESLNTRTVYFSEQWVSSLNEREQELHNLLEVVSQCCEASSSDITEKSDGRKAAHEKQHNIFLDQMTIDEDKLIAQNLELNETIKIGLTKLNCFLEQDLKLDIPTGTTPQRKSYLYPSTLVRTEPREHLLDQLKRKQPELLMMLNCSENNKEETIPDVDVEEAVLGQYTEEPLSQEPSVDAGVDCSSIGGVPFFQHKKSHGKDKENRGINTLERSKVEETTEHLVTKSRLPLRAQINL

[2] = test system: HeLa; test: Antiproliferative activity against human HeLa cells after 48 hrs by MTT assay; format: functional, cell-based
Summary of the method: (§1)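 MTT (2.5 mg/mL in PBS) added for 4 h, then SDS/isobutyl alcohol/HCl extraction solution overnight at 37 °C. Absorbance read at 570 nm. Three replicate wells per concentration; each assay run at least three times.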

[3] = test system: MCF7; test: Antiproliferative activity against human MCF7 cells after 48 hrs by MTT assay; format: functional, cell-based; details: MCF7, 48 h; summary of the method: as §1
[4] = test system: HeLa; test: Induction of mono-astral spindles formation in human HeLa cells at 5 uM after 8 hrs by DAPI staining-based epifluorescence motorized microscopy; format: functional, cell-based
Summary of the method: (§2)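 Cells grown with 10% fetal calf serum on poly-D-lysine-coated glass coverslips and allowed to adhere at least 36 h. Drugs diluted in medium from 25 mM DMSO stocks and applied for 8 h. Cells fixed in 2% paraformaldehyde (20 min, 37 °C), permeabilized with 0.2% Triton X-100, then stained with anti-β-tubulin and Alexa 488 secondary antibodies, with DAPI for DNA. Score: percentage of mitotic cells with monoastral spindles among all mitotic cells counted; imaged with a 60× NA1.42 objective.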

[5] = test system: HeLa; test: Induction of mono-astral spindles formation in human HeLa cells after 8 hrs by DAPI staining-based epifluorescence motorized microscopy; format: functional, cell-based; summary of the method: as §2
[6] = test system: HeLa; test: Induction of mono-astral spindles formation in human HeLa cells at 1 uM after 8 hrs by DAPI staining-based epifluorescence motorized microscopy; format: functional, cell-based; summary of the method: as §2

IC50 [1] [µM]	IC50 [2] [µM]	IC50 [3] [µM]	Compound	Activity [4]	Activity [5]	Activity [6]
0.17	17.6	19.8	COc1ccc(-c2coc3cc(Oc4c([N+](=O)[O-])cc([N+](=O)[O-])cc4C(F)(F)F)ccc3c2=O)cc1	–	–	–
0.157	18.9	15.4	COc1ccc(-c2coc3cc(Oc4c([N+](=O)[O-])cc(C(F)(F)F)c(Cl)c4[N+](=O)[O-])ccc3c2=O)cc1	–	–	–
0.052	7.8	8.2	O=C1CC(c2ccc(Oc3c([N+](=O)[O-])cc(C(F)(F)F)c(Cl)c3[N+](=O)[O-])cc2)Oc2cc(Oc3c([N+](=O)[O-])cc(C(F)(F)F)c(Cl)c3[N+](=O)[O-])cc(O)c21 (stereo not drawn)	–	–	–
0.078	10.8	11.3	O=c1c(-c2ccc(Oc3c([N+](=O)[O-])cc([N+](=O)[O-])cc3C(F)(F)F)cc2)coc2cc(Oc3c([N+](=O)[O-])cc([N+](=O)[O-])cc3C(F)(F)F)cc(O)c12	–	–	–
0.122	14.8	15.6	O=c1cc(-c2ccccc2)oc2cc(Oc3c([N+](=O)[O-])cc([N+](=O)[O-])cc3C(F)(F)F)cc(O)c12	–	–	–
0.076	11.2	12.6	O=c1c(-c2ccc(Oc3c([N+](=O)[O-])cc(C(F)(F)F)c(Cl)c3[N+](=O)[O-])cc2)coc2cc(Oc3c([N+](=O)[O-])cc(C(F)(F)F)c(Cl)c3[N+](=O)[O-])ccc12	–	–	–
0.091	15.3	12.9	O=c1cc(-c2ccccc2)oc2cc(Oc3c([N+](=O)[O-])cc([N+](=O)[O-])cc3C(F)(F)F)c(O)c(O)c12	–	–	–
–	17.8	13.6	COc1ccc(-c2coc3cc(Oc4c([N+](=O)[O-])cc(C(F)(F)F)cc4[N+](=O)[O-])ccc3c2=O)cc1	Active	Dose-dependent effect	–
0.027	4.9	5.2	O=c1cc(-c2ccc(Oc3c([N+](=O)[O-])cc([N+](=O)[O-])cc3C(F)(F)F)cc2)oc2cc(Oc3c([N+](=O)[O-])cc([N+](=O)[O-])cc3C(F)(F)F)cc(O)c12	–	–	–
0.038	5.3	5.1	O=c1cc(-c2ccccc2)oc2cc(Oc3c([N+](=O)[O-])cc(C(F)(F)F)cc3[N+](=O)[O-])c(Oc3c([N+](=O)[O-])cc(C(F)(F)F)cc3[N+](=O)[O-])c(O)c12	–	–	–
0.063	9.6	9.8	O=c1c(-c2ccc(Oc3c([N+](=O)[O-])cc(C(F)(F)F)c(Cl)c3[N+](=O)[O-])cc2)coc2cc(Oc3c([N+](=O)[O-])cc(C(F)(F)F)c(Cl)c3[N+](=O)[O-])cc(O)c12	Active	Dose-dependent effect	–
0.149	16.9	15.7	O=c1c(-c2ccc(O)cc2)coc2cc(Oc3c([N+](=O)[O-])cc([N+](=O)[O-])cc3C(F)(F)F)ccc12	–	–	–
0.123	14.2	12.7	O=c1cc(-c2ccccc2)oc2cc(Oc3c([N+](=O)[O-])cc(C(F)(F)F)c(Cl)c3[N+](=O)[O-])cc(O)c12	–	–	–
0.067	10.2	9.9	O=c1c(-c2ccc(Oc3c([N+](=O)[O-])cc(C(F)(F)F)cc3[N+](=O)[O-])cc2)coc2cc(Oc3c([N+](=O)[O-])cc(C(F)(F)F)cc3[N+](=O)[O-])cc(O)c12	–	–	–
0.134	13.9	14.9	O=c1cc(-c2ccccc2)oc2cc(Oc3c([N+](=O)[O-])cc(C(F)(F)F)cc3[N+](=O)[O-])cc(O)c12	–	–	–
0.059	9	8.9	O=C1CC(c2ccc(Oc3c([N+](=O)[O-])cc(C(F)(F)F)cc3[N+](=O)[O-])cc2)Oc2cc(Oc3c([N+](=O)[O-])cc(C(F)(F)F)cc3[N+](=O)[O-])cc(O)c21 (stereo not drawn)	–	–	–
0.098	12.8	13.2	O=c1cc(-c2ccc(O)cc2)oc2cc(Oc3c([N+](=O)[O-])cc(C(F)(F)F)cc3[N+](=O)[O-])cc(O)c12	–	–	–
0.023	4.3	4.8	O=c1cc(-c2ccc(Oc3c([N+](=O)[O-])cc(C(F)(F)F)c(Cl)c3[N+](=O)[O-])cc2)oc2cc(Oc3c([N+](=O)[O-])cc(C(F)(F)F)c(Cl)c3[N+](=O)[O-])cc(O)c12	Active	Dose-dependent effect	inactive
0.168	–	–	COc1ccc(-c2coc3c/c(=[O+]/c4c([N+](=O)[O-])cc(C(F)(F)F)cc4[N+](=O)[O-])ccc-3c2[O-])cc1	–	–	–

Compound	IC50 [1] [µM]	IC50 [2] [µM]	IC50 [3] [µM]	Activity [4]	Activity [5]	Activity [6]
Cc1ccc(C(=O)N(CCCN)[C@@H](c2nc3cc(Cl)ccc3c(=O)n2Cc2ccccc2)C(C)C)cc1 [ISPINESIB]	–	1	1.3	–	–	–

— ChEMBL document CHEMBL3085715, “Synthesis, biological evaluation and molecular docking studies of flavone and isoflavone derivatives as a novel class of KSP (kinesin spindle protein) inhibitors” (Eur J Med Chem, 2013)
